The source made the active and inactive calls. No cut-off for these calls is given here.

Data set [1] deals with A549. The data set can be described thus: Induction of necrosis in human A549 cells at 40 uM after 48 hrs assessed as increase in LDH release. As to conditions: a549, 48 h. It is filed as cell-based. The method, boiled down: (§1)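 A549 treated 48 h at 20 or 40 µM, 0.1% DMSO control; culture medium collected and LDH release measured with a commercial lactate dehydrogenase kit; mean ± SE, n = 3.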
(In general: LDH in the medium is a marker of cell lysis.)

The test system of data set [2] is A549. The data set can be described thus: Growth inhibition of human A549 cells after 48 hrs by sulforhodamine B assay. It counts as functional, cell-based. As to conditions: A549, 48 h. The method, boiled down:
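A549 (RPMI 1640, 10% bovine calf serum, seeded 6250/cm2) exposed 24 h after seeding to compound at 10, 20 or 40 µM, 0.1% DMSO control, for 24 or 48 h. TCA fixation 1 h at 4 °C, 0.4% SRB in 1% acetic acid, dye dissolved in 10 mM Tris base pH 10.5, OD 510 nm; mean ± SE, n = 3.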

Data set [3] deals with A549. The data set can be described thus: Effect on cell morphology in human A549 cells assessed as induction of vacuolization at 40 uM after 48 hrs by phase contrast microscopy. It counts as functional, cell-based. The method, boiled down: (§2)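 A549 in RPMI 1640 with 10% bovine calf serum, 80 U/ml gentamicin, 37 °C, 5% CO2; seeded at 6250/cm2. Treated with compound or left untreated for 24 or 48 h. Morphology (vacuoles, cell number) photographed at 400× under inverted phase contrast microscope.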

Data set [4] has as its system A549. Kind of data set: Effect on cell morphology in human A549 cells assessed as induction of vacuolization at 40 uM after 24 hrs by phase contrast microscopy. It counts as functional, cell-based. In a few lines: as §2
Data set [5] deals with A549. Kind of data set: Induction of autophagy in human A549 cells assessed as increase in LC3-II protein level at 40 uM after 48 hrs by Western blot. It is filed as functional, cell-based. The method, boiled down: (§3)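 A549 treated 24 or 48 h at 20 or 40 µM. Lysis in 0.5% SDS/Tris pH 7.5 buffer with protease inhibitors; Bradford protein; 15% SDS-PAGE, PVDF, milk block; anti-LC3b, anti-p62, anti-β-actin overnight 4 °C, HRP secondaries, chemiluminescence on X-ray film. Levels normalized to β-actin, expressed as percent of control.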
(A western blot detects proteins with antibodies after separation by electrophoresis.)

Data set [6] deals with A549. Kind of data set: Induction of autophagy in human A549 cells assessed as decrease in p62 protein level at 40 uM after 24 hrs by Western blot. It is filed as functional, cell-based. In a few lines: as §3
Data set [7] relates to A549. Kind of data set: Effect on cell morphology in human A549 cells assessed as decrease in cell number at 40 uM after 48 hrs by phase contrast microscopy. It counts as functional, cell-based. The method, boiled down:
as §2

Data set [8] relates to A549. The data set can be described thus: Effect on cell morphology in human A549 cells assessed as decrease in cell number at 40 uM after 24 hrs by phase contrast microscopy. It is filed as functional, cell-based. The method, boiled down: as §2
Data set [9] relates to A549. The data set can be described thus: Induction of autophagy in human A549 cells assessed as decrease in p62 protein level at 40 uM after 48 hrs by Western blot. It counts as functional, cell-based. In a few lines: as §3
Data set [10] concerns A549. Kind of data set: Induction of autophagy in human A549 cells assessed as increase in LC3-II protein level at 40 uM after 24 hrs by Western blot. It counts as functional, cell-based. The method, boiled down: as §3
In data set [11] the test system is A549. The data set can be described thus: Effect on cell morphology in human A549 cells assessed as decrease in cell number at 20 uM after 24 hrs by phase contrast microscopy. It counts as functional, cell-based. In a few lines:
as §2

Data set [12] deals with A549. Kind of data set: Induction of necrosis in human A549 cells at 20 uM after 48 hrs assessed as increase in LDH release. It counts as cell-based. As to conditions: a549, 48 h. The method, boiled down:
as §1

Data set [13] relates to A549. Kind of data set: Effect on cell morphology in human A549 cells assessed as decrease in cell number at 20 uM after 48 hrs by phase contrast microscopy. It is filed as functional, cell-based. The method, boiled down: as §2
Data set [14] deals with A549. Kind of data set: Induction of autophagy in human A549 cells assessed as increase in LC3-II protein level at 20 uM after 24 hrs by Western blot. It is filed as functional, cell-based. In a few lines:
as §3

For data set [15], the system named is A549. The data set can be described thus: Induction of autophagy in human A549 cells assessed as decrease in p62 protein level at 20 uM after 24 hrs by Western blot. It is filed as functional, cell-based. In a few lines: as §3
In data set [16] the test system is A549. Kind of data set: Induction of autophagy in human A549 cells assessed as increase in LC3-II protein level at 20 uM after 48 hrs by Western blot. It is filed as functional, cell-based. The method, boiled down: as §3
Data set [17] concerns A549. The data set can be described thus: Induction of autophagy in human A549 cells assessed as decrease in p62 protein level at 20 uM after 48 hrs by Western blot. It is filed as functional, cell-based. In a few lines: as §3
Data set [18] has as its system A549. Kind of data set: Effect on cell morphology in human A549 cells assessed as induction of vacuolization at 20 uM after 24 hrs by phase contrast microscopy. It counts as functional, cell-based. In a few lines: as §2

A word on the IC50: it is the concentration at which inhibition is half-maximal. As to `O=C(NN[C@@H]1O[C@H](CO)[C@@H](O)[C@H](O)[C@H]1O)c1cc(-c2ccc(Cl)cc2)nn1Cc1ccc(Cl)nc1`, in [1], the Activity entry is “Non-toxic”. In data set [2], this compound had an IC50 of 35 µM. Also, the result in data set [3] was Active.

`COc1ccc(-c2cc(C(=O)NN[C@@H]3OC[C@@H](O)[C@H](O)[C@H]3O)n(Cc3ccc(C(C)(C)C)cc3)n2)cc1`: the Activity result in [1] is “Non-toxic”. Besides, in [2], the IC50 was 24.9 µM. The outcome in data set [3] was Active.

As for `CC(C)(C)c1ccc(Cn2nc(-c3ccc(Cl)cc3)cc2C(=O)NN[C@@H]2O[C@H](CO)[C@@H](O)[C@H](O)[C@H]2O)cc1`, the Activity result in data set [1] was “Non-toxic”. In addition, the result in [4], in [5], in [6], in data set [7], in data set [8] and in data set [9] was Active. In addition, in data set [2], it took 26.6 µM to reach half-maximal inhibition (IC50). The result in [10] was inactive.

For the compound `CC(C)(C)c1ccc(Cn2nc(-c3ccccc3)cc2C(=O)NN[C@@H]2O[C@H](CO)[C@@H](O)[C@H](O)[C@H]2O)cc1`, in [1], the Activity result is given as “Non-toxic”. The outcome in data set [4], in data set [5], in data set [6], in [7], in [8] and in data set [9] was Active. The compound further showed an IC50 in [2] of 21.6 µM. For the same compound, in [10], the outcome was inactive.

Turning to `CC(C)(C)c1ccc(Cn2nc(-c3ccc(Cl)cc3)cc2C(=O)NN[C@@H]2OC[C@@H](O)[C@H](O)[C@H]2O)cc1`, the result in data set [11], in [13], in [15], in data set [16], in [17] and in data set [18] was Active. The Activity result in data set [1] was “Toxic”; in data set [12], “Non-toxic”. Moreover, in [2], the midpoint of inhibition, the IC50, lay at 13.9 µM. The outcome in [14] was inactive.

As for `O=C(NN[C@@H]1O[C@H](CO)[C@@H](O)[C@H](O)[C@H]1O)c1cc(-c2ccc(Cl)cc2)nn1Cc1ccccc1`, in data set [1], the Activity entry is listed as “Non-toxic”. The IC50 in data set [2] is 31.8 µM.

Take `CC(C)(C)c1ccc(Cn2nc(-c3ccccc3)cc2C(=O)NN[C@@H]2OC[C@@H](O)[C@H](O)[C@H]2O)cc1`: in data set [1], the Activity entry is “Non-toxic”. The outcome in [4], in data set [5], in [6], in data set [7], in data set [8] and in data set [9] was Active. Also, it took 15.2 µM to reach half-maximal inhibition in data set [2] (IC50). For the same compound, in data set [10], the outcome was inactive.

With `COc1ccc(-c2cc(C(=O)NN[C@@H]3O[C@H](CO)[C@@H](O)[C@H](O)[C@H]3O)n(Cc3ccc(C(C)(C)C)cc3)n2)cc1`, the Activity result in data set [1] is “Non-toxic”. The compound further came in with an IC50 in data set [2] of 38.9 µM. Further, the result in [3] was Active.
